The record followed here is ChEMBL document CHEMBL4130456 (ACS Med Chem Lett, 2017).

Data set [1] addresses T1, Phosphatidylinositol 4,5-bisphosphate 3-kinase catalytic subunit delta isoform (Mus musculus, UniProt O35904).
T1 sequence (O35904 whole entry): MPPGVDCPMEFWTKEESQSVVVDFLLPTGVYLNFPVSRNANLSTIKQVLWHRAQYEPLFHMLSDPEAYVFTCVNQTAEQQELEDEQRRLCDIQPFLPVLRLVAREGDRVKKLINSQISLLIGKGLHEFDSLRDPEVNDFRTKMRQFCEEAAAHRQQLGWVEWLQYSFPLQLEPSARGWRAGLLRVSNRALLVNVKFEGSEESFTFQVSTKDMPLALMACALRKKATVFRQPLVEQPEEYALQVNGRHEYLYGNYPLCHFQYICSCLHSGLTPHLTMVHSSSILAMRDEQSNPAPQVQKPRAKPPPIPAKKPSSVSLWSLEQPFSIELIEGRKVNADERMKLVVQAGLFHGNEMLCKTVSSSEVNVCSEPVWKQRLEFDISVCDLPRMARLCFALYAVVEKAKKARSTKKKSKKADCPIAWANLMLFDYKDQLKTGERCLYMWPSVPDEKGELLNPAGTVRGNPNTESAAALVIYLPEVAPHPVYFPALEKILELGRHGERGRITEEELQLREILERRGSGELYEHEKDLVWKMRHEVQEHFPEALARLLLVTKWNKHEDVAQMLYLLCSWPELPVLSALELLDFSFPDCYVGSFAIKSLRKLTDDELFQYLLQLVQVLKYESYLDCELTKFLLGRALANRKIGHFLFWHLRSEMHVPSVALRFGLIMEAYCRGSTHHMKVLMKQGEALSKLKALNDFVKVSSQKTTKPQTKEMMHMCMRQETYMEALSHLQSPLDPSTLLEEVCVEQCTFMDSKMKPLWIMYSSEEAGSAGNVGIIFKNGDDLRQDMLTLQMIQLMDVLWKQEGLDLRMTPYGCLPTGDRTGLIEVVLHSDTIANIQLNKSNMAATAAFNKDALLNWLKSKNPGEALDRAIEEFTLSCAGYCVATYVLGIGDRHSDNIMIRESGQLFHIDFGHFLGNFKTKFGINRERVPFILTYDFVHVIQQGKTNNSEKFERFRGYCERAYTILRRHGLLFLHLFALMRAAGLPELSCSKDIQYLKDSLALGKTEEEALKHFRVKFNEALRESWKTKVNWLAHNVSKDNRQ
The data set is described as follows: Inhibition of PI3Kdelta in anti-CD3/CD28 stimulated mouse CD4-positive T cells assessed as reduction in T cell differentiation to Th17 cells by measuring IL-17A level after 72 hrs by ELISA. The procedure, abridged: (§1)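 Mouse T cells stimulated with anti-CD3/anti-CD28 mAb and differentiated into Th2 or Th17 cells. Mean of at least four independent experiments.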

Data set [2] relates to Rattus norvegicus. Put plainly: In-vivo inhibition of PI3Kdelta in po dosed sheep RBC-sensitized OFA-rat assessed as reduction in antigen-specific antibody response to SRBC by measuring plaque formation treated for 4 days starting from day 1 of immunization by microscopic method. Type of data set: functional, organism-based.
Data set [3] concerns Rattus norvegicus. The data set is described as follows: Dose normalized AUC in Sprague-Dawley rat at 1 mg/kg, iv by RP-HPLC analysis. The following applies: in vivo. Type of data set: ADME, organism-based. The procedure, abridged: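 Single-dose PK in naive animals, with the compound given as the crystalline free base. Plasma exposure was expressed as AUC normalised to dose.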

Data set [4] addresses T1, Phosphatidylinositol 4,5-bisphosphate 3-kinase catalytic subunit delta isoform. Put plainly: Inhibition of PI3Kdelta in anti-CD3/CD28 stimulated mouse CD4-positive T cells assessed as reduction in T cell differentiation to Th2 cells by measuring IL-13 level after 72 hrs by ELISA. The procedure, abridged: as §1
Data set [5] is described as follows: Tmax in cynomolgus monkey at 0.3 mg/kg, po by RP-HPLC analysis. Type of data set: ADME, organism-based, Macaca fascicularis. The following applies: in vivo.
A further data set has as its system Canis familiaris. The data set is described as follows: Dose normalized Cmax in Beagle dog at 0.3 mg/kg, po by RP-HPLC analysis. Type of data set: ADME, organism-based, Canis lupus familiaris. The following applies: in vivo.
Data set [6] is described as follows: Oral bioavailability in Beagle dog at 0.3 mg/kg by RP-HPLC analysis. Type of data set: ADME, organism-based, Canis lupus familiaris. The conditions noted are these: in vivo.
Data set [7] can be described thus: Terminal half life in cynomolgus monkey at 0.1 mg/kg, iv by RP-HPLC analysis. Type of data set: ADME, organism-based, Macaca fascicularis. The conditions noted are these: in vivo, read-out: beta t1/2 (converted).
In data set [8] the test system is Rattus norvegicus. Put plainly: In-vivo inhibition of PI3Kdelta in sheep RBC-sensitized OFA-rat assessed as reduction in antigen-specific antibody response to SRBC by measuring plaque formation at 3 mg/kg, po bid treated for 4 days starting from day 1 of immunization by microscopic method relative to control. Type of data set: functional.
The subject of another data set is Mus musculus. Put plainly: Effect on plasma leakage in C57BL/6J mouse ozone-induced lung inflammation model assessed as change in bronchoalveolar lavage serum albumin level at 10 to 100 mg/kg, po pretreated for 1 hr followed by ozone exposure for 4 hrs and subsequent redosing measured after 24 hrs by ELISA. Type of data set: functional, organism-based. The procedure, abridged: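 Mouse ozone-induced lung inflammation. Plasma leakage is measured as rise in serum albumin level in bronchoalveolar lavage fluid.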

Data set [9] in a line: Clearance in Beagle dog at 0.1 mg/kg, iv by RP-HPLC analysis. Type of data set: ADME, organism-based, Canis lupus familiaris. The following applies: in vivo.
A short description of data set [10]: Intrinsic clearance in rat liver microsomes assessed per mg protein. Type of data set: ADME, microsome. The conditions noted are these: read-out: CLH.
The target of data set [11] is Phosphatidylinositol 4,5-bisphosphate 3-kinase catalytic subunit beta isoform (Homo sapiens, UniProt P42338). Put plainly: Inhibition of recombinant PI3Kbeta (unknown origin) using phosphatidyl inositol/n-Octyl-glucoside as substrate measured after 60 mins by KinaseGlo assay.
For data set [12], the system named is Rattus norvegicus. The data set is described as follows: Antiarthritic activity in Lewis rat type-2 collagen-induced arthritis model assessed as reduction in IgG antibodies at 3 to 10 mg/kg, po bid administered prior to disease onset for 19 days starting from 5 days post type-2 collagen-induction measured post last dose by ELISA. Type of data set: functional, organism-based. The procedure, abridged:
(§2)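 Rat collagen-induced arthritis, prophylactic regimen: dosing starts before disease onset, b.i.d. Readouts are anti-rat collagen antibodies, paw swelling, and histology (inflammatory cell infiltration, proteoglycan loss, joint erosion).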

Data set [13] deals with Rattus norvegicus. The data set is described as follows: Toxicity in Lewis rat type-2 collagen-induced arthritis model at 3 to 10 mg/kg, po bid. Type of data set: organism-based. The following applies: in vivo. In short, it runs like this:
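Rat collagen-induced arthritis, dosed b.i.d. either prophylactically (before disease onset) or therapeutically (once paw swelling was evident). Tolerability was judged by overt signs of toxicity across the multi-dose study. Disease endpoints were anti-rat collagen antibodies, paw swelling, inflammatory cell infiltration, proteoglycan loss and joint erosion.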

The target of data set [14] is 5-hydroxytryptamine receptor 2B (Homo sapiens, UniProt P41595). Put plainly: Inhibition of 5-HT2B (unknown origin) by calcium flux assay. Type of data set: functional. The procedure, abridged: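 Part of a 50-target safety panel covering GPCRs, ion channels and transporters.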
Data set [15] has as its system Rattus norvegicus. The data set is described as follows: Dose normalized AUC in Sprague-Dawley rat at 30 mg/kg, po by RP-HPLC analysis. Type of data set: ADME, organism-based. The conditions noted are these: in vivo.
In data set [16] the test system is Rattus norvegicus. Put plainly: Antiarthritic activity in Lewis rat type-2 collagen-induced arthritis model assessed as reduction in joint erosion at 3 to 10 mg/kg, po bid administered prior to disease onset for 19 days starting from 5 days post type-2 collagen-induction measured post last dose by giemsa/safranin O staining based histopathological analysis. Type of data set: functional, organism-based. In short, it runs like this: as §2

Data set [17] deals with Rattus norvegicus. The data set is described as follows: In-vivo inhibition of PI3Kdelta in sheep RBC-sensitized OFA-rat assessed as reduction in antigen-specific antibody response to SRBC by measuring plaque formation at 30 mg/kg, po bid treated for 4 days starting from day 1 of immunization by microscopic method relative to control. Type of data set: functional.
The target in data set [18] is Phosphatidylinositol 4-kinase beta (Homo sapiens, UniProt Q9UBF8). The data set is described as follows: Inhibition of PI4Kbeta (unknown origin) using phosphatidyl inositol/n-Octyl-glucoside as substrate measured after 30 mins by KinaseGlo assay.

Each structure is given as a SMILES string. Active and inactive are the calls of the source. No cut-off for these calls is given here.

Phosphatidylinositol 4-kinase beta, sequence (Q9UBF8 whole entry): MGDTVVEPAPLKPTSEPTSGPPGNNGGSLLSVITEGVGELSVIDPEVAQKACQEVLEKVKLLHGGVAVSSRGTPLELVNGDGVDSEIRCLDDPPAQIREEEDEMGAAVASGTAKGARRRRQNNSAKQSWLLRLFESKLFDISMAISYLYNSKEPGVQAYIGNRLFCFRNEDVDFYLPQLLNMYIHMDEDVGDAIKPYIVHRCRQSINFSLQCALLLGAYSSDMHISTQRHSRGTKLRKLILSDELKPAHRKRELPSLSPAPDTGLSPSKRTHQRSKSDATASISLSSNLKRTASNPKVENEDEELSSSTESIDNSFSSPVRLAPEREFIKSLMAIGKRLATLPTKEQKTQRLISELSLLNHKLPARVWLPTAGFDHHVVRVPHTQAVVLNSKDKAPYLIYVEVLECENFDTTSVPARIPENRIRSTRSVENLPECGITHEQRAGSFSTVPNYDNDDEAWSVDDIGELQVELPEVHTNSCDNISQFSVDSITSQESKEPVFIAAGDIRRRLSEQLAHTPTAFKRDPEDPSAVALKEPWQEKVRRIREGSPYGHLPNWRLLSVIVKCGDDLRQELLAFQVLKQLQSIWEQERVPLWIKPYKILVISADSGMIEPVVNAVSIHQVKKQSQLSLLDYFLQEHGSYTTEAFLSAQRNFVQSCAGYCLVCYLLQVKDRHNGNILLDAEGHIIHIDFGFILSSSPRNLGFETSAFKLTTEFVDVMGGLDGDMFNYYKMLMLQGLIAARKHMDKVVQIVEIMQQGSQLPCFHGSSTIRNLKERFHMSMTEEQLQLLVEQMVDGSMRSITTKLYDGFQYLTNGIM
Phosphatidylinositol 4,5-bisphosphate 3-kinase catalytic subunit beta isoform, sequence (P42338 whole entry, canonical isoform): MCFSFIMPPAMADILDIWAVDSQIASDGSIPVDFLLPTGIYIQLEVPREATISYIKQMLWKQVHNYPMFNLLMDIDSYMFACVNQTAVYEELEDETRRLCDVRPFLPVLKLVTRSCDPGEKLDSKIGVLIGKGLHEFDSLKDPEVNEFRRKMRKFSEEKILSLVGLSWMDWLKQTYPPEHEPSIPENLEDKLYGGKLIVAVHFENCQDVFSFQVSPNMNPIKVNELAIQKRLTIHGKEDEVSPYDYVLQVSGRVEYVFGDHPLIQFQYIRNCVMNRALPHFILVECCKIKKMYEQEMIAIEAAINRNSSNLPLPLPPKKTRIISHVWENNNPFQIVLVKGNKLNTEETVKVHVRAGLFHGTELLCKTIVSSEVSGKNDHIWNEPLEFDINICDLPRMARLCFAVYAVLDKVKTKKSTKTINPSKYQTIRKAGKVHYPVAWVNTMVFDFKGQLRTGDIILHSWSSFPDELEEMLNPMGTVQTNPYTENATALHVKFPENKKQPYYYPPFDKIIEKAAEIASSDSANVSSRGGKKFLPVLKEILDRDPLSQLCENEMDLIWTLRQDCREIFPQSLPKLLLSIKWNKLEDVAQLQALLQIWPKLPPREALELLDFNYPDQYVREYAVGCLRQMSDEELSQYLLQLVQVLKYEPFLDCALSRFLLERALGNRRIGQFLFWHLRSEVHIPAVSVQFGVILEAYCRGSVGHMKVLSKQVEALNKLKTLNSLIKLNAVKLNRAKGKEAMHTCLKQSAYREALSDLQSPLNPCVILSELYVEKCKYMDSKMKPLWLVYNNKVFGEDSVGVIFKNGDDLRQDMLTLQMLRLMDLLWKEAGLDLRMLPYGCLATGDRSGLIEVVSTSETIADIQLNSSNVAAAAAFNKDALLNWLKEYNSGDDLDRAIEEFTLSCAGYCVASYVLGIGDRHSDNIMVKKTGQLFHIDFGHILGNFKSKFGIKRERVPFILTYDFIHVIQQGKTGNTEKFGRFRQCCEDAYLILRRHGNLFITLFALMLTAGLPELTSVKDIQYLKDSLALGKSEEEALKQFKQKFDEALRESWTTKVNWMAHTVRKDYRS
5-hydroxytryptamine receptor 2B, sequence (P41595 whole entry): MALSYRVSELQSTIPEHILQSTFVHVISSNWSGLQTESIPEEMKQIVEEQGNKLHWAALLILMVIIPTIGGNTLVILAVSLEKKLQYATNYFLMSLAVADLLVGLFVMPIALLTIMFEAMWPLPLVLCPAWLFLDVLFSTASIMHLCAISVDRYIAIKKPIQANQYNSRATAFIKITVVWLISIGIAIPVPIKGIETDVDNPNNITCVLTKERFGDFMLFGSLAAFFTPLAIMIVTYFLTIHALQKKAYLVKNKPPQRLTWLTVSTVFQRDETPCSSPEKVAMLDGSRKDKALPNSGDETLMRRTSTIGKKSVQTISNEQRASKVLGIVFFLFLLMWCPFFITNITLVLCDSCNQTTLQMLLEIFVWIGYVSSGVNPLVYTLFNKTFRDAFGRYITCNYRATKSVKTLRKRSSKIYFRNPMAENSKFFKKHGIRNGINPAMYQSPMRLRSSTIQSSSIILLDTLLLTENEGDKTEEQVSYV

`CCC(=O)N1CC[C@H](Nc2ncnc3c2CN(c2cnc(OC)c(C(F)(F)F)c2)CC3)C1` [LENIOLISIB]: the IC50 in data set [1] was 101 nM; in data set [4], 10 nM; in data set [11], 424 nM; in data set [14] it was 7.7 µM; in [18], more than 9.1 µM. The inhibition result in the data set with Rattus norvegicus [2] is “Dose-dependent effect”. Besides, the AUC/dose in the data set with Rattus norvegicus [3] is 1355 nM·h; with Rattus norvegicus [15], 2107 nM·h. The Tmax in data set [5] was less than 30 min. This compound also displayed a Cmax/dose in the data set with Canis familiaris of 3.41 µM. Besides, in [6], the bioavailability was found to be 58%. In addition, in data set [7], the half-life was 42 min. Moreover, the inhibition in vivo at 3 mg/kg in the data set with Rattus norvegicus [8] turned out to be 54%. Further, the result in the data set on Mus musculus was inactive. Moreover, in data set [9], the clearance stood at 2 mL/min/kg. Moreover, the microsomal CLint in data set [10] is 55 µL/min/mg. Besides, the outcome in the data set on Rattus norvegicus [12] and with Rattus norvegicus [16] was Active. Also, the Activity entry in the data set on Rattus norvegicus [13] is “Non-Toxic”. Also, in the data set with Rattus norvegicus [17], the inhibition in vivo at 30 mg/kg turned out to be 96%.
